High-throughput results deposited in PubChem by several laboratories.
ROMK primary: ROMK potassium channel modulators, primary screen, cell-based, thallium flux, MLSMR library | Tet-inducible ROMK, thallium flux fluorescence; actives lie on both sides | B-score at 10 µM | actives 2% (n = 130,000) | AID 1918, 2009;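 active = signal ratio slope over the read window, or its plate-corrected B-score, at least 3 SD from the plate mean, either direction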;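 note: B-score of the F/F0 ratio slope over 7 to 12 s after thallium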
Cl transport mod: KCC2 cotransporter modulators, thallium flux, primary screen, cell-based, HEK293 KCC2, FluoZin-2 fluorescence, MLSMR. KCC2 cells, thallium flux FluoZin-2 fluorescence. B-score of Tl+ flux slope (higher = more flux/activation; lower = inhibition) at 10 µM. actives 2.2% (n = 190,000). AID 1456, 2008;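 active = thallium flux slope and its plate-corrected score both differing from the plate sample mean at a set confidence after two filtering rounds, in either direction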;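 note: slope of fluorescence scaled to starting intensity during 10 to 20 s after thallium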
ABCG2 inh: ABCG2 efflux pump inhibitors, primary screen, multiplex with ABCB1, IgMXP3 cells, flow cytometry. Broad substrate specificity ATP-binding cassette transporter ABCG2 (Homo sapiens), Q9UNQ0. JC-1 efflux. inhibition, % at 6.6 µM. actives 0.1% (n = 190,000);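 active = inhibition above 80%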
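Incubation: cells with compound and JC-1, 10 min at 25 °C, rotating, no wash / Test system: IgMXP3 (ABCG2) plus far-red-tagged CCRF-Adr (ABCB1) cells / Compound dosing: one concentration, 6.6 µM final / Also added: JC-1 fluorescent substrate / Evaluation: efflux inhibition in percent versus controls / Detection: flow cytometry, 530 nm JC-1 signal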
PMI act hi M6P: human PMI activators, high substrate, primary screen, biochemical, fluorescence intensity, near-saturating mannose 6-phosphate | actives 0.34% (n = 190,000) | coupled PMI enzyme assay, resazurin fluorescence, 20 min; active compounds read high; 1 = untreated enzyme, 0 = substrate-free blank | AID 1216, 2008 | activation factor at 20 µM;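 active = activation factor of 2 or more at 20 µM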
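Test system: human PMI in coupled enzyme assay; Input: PMI at 15 ng/mL final; Medium: HEPES buffer, pH 7.4; Schedule: 20 min incubation at room temperature; Technique: resorufin fluorescence at Ex 544/Em 590 nm; Compound: 20 µM single dose; Probe or stimulus: Near-saturating mannose-6-phosphate, 1.0 mM.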
ABCB1 block: ABCB1 efflux pump inhibitors, primary screen, cell-based, multiplex, flow cytometry, ABCG2 counter-screen; inhibition, % at 6.6 µM; actives 0.067% (n = 190,000); ATP-dependent translocase ABCB1 (Homo sapiens), P08183; CCRF-Adr cells, JC-1 efflux; in the data active = inhibition above about 40%;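 note: higher value means more JC-1 retained so stronger ABCB1 efflux block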
PMI act: activators of human PMI, primary screen, biochemical, fluorescence intensity, near-Km mannose 6-phosphate. AID 1214, 2008. purified human PMI, coupled resazurin fluorescence, 20 min; active compounds read high; 1 = vehicle control, 0 substrate-free wells. actives 0.005% (n = 190,000). activation factor at 20 µM. Mannose-6-phosphate isomerase (Homo sapiens), P34949;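 active = activation factor of 2 or more at 20 µM, relative to plate controls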
KCC2 sec1: KCC2 modulators in sodium-free buffer, confirmation, cell-based, HEK293 KCC2, thallium flux, secondary assay | shares compounds with Cl transport mod | FluoZin2 fluorescence; active compounds read high | normalised thallium flux (F/F0 slope) at 10 µM | actives 15% (n = 3,700) | AID 1713, 2009;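 active = thallium flux slope above the same plate's solvent-only control mean plus 3 SD; inconclusive = the two replicate wells disagree; inactive = no significant difference from solvent-only control wells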
KCC2 bumet counter: thallium flux persisting under bumetanide in KCC2 cells, confirmation, counter-screen for KCC2 modulator project, cell-based, HEK293 KCC2, FluoZin2, secondary assay 3; shares compounds with Cl transport mod; HEK293-KCC2 + bumetanide/ouabain; active compounds read high; normalized thallium flux at 10 µM; actives 49% (n = 3,700); AID 1714, 2009;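 active = thallium entry rate above the same plate's blocked-transporter control wells by more than 3 SD; inconclusive = the two repeat wells disagree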;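 note: raw slope of fluorescence over initial fluorescence between 10 and 20 s after thallium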
KCC2 secondary2: KCC2 modulators without ouabain present, confirmation, cell-based, HEK293 KCC2, thallium flux, FluoZin2, secondary assay 2 | actives 23% (n = 3,700) | AID 1715, 2009 | shares compounds with Cl transport mod | normalized thallium flux at 10 µM | thallium flux FluoZin2 fluorescence; actives lie on both sides; F/F0 rise rate, 10–20 s post-thallium;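 active = thallium flux slope more than 3 SD above or below the plate's solvent-only control mean, mostly below; inconclusive = the two repeat wells disagreed; inactive = no significant shift from solvent-only controls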
HEK293 Tl flux: thallium flux modulation in parental HEK cells, confirmation, counter-screen for KCC2 modulator project, cell-based, counterscreen 1 | shares compounds with Cl transport mod | HEK293 parental cells, thallium flux FluoZin2, ouabain; baseline-ratio fluorescence slope, 10–20 s after thallium | thallium flux rate (normalised fluorescence) at 10 µM | actives 46% (n = 3,700) | AID 1716, 2009;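 active = thallium flux rate significantly above the same plate's solvent-only control wells, beyond their mean plus 3 SD; inconclusive = the two replicate wells gave conflicting results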
KCC2 retest ouab: KCC2 inhibitors and activators, ouabain retest, confirmation, HEK-KCC2 cells | raw Tl+ flux slope (below DMSO = inhibition, above = activation) at 10 µM | HEK293-KCC2, thallium flux FluoZin2 fluorescence; bidirectional: low = inhibitor, high = activator | shares compounds with Cl transport mod | actives 48% (n = 3,700);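 active = thallium flux slope beyond 3 SD from same-plate DMSO control mean in most replicates, usually higher, sometimes lower; inconclusive = repeat tests gave conflicting results; inactive = no significant difference from controls in most replicates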;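 note: slope of initial-normalized fluorescence between seconds 10 and 20 after thallium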
HEK counter2: native HEK Tl+ uptake effects, second counter-screen – HEK cells, counterscreen 2, counter-screen for KCC2 modulator project, confirmation; shares compounds with Cl transport mod; HEK293 parental, thallium flux FluoZin-2 fluorescence slope; thallium flux slope at 10 µM; actives 33% (n = 3,700); AID 1718, 2009;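 active = thallium flux slope above the same plate's solvent-control mean plus 3 SD in both duplicate wells; inconclusive = duplicate wells that disagreed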;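 note: run without ouabain in cells lacking the KCC2 cotransporter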
Each line names hits and unclear results; the compound was inactive in the other large screens (follow-up assays come after a bar, where shown). A selection: hits, their analogues and other compounds. The true share with any hit is near 3.3%.

Cc1nc(Nc2ccc(Cl)c(Cl)c2)sc1C(=O)Nc1ccccc1	none
O=C(c1coc2ccccc2c1=O)N1CCN(c2cccc(C(F)(F)F)c2)CC1	Cl transport mod -4 (no result: ROMK primary) | KCC2 sec1 inactive | KCC2 bumet counter inactive | KCC2 secondary2 inactive | HEK293 Tl flux inactive | KCC2 retest ouab inactive | HEK counter2 inactive
COc1ccc(Cl)cc1C(=O)NNC(=O)C1COc2ccccc2O1 (centres undefined)	Cl transport mod 39 | KCC2 sec1 inactive | KCC2 bumet counter 0.0535 | KCC2 secondary2 inactive | HEK293 Tl flux 0.0166 | KCC2 retest ouab 0.043 | HEK counter2 0.0116
Cc1ccc(NC(=S)N/N=C2\CCCCC2C)cc1 (centres undefined)	Cl transport mod 6.9, PMI act hi M6P 2 | KCC2 sec1 inactive | KCC2 bumet counter 0.032 | KCC2 secondary2 0.039 | HEK293 Tl flux 0.02 | KCC2 retest ouab 0.033 | HEK counter2 0.022
O=C(Nc1ccc2ccccc2c1)C(=O)C1C(=O)Nc2ccccc21 (centres undefined)	Cl transport mod 25.1 (no result: ROMK primary, ABCG2 inh, PMI act hi M6P, ABCB1 block, PMI act) | KCC2 sec1 inconclusive | KCC2 bumet counter 0.0225 | KCC2 secondary2 inconclusive | HEK293 Tl flux 0.0176 | KCC2 retest ouab inactive | HEK counter2 0.0174
O=C(NC(=S)Nc1ccc(Cc2ccncc2)cc1)c1ccc(F)cc1	none
c1ccc(CC2CCN(c3nnnn3-c3ccccc3)CC2)cc1	none (no result: Cl transport mod) | KCC2 sec1 inactive | KCC2 bumet counter inactive | KCC2 secondary2 inactive | HEK293 Tl flux inconclusive | KCC2 retest ouab 0.016 | HEK counter2 inactive
CCOC(=O)c1sc(-c2ccc(C)cc2)c(C#N)c1C	Cl transport mod 5.3 | KCC2 sec1 inactive | KCC2 bumet counter inactive | KCC2 secondary2 inactive | HEK293 Tl flux inactive | KCC2 retest ouab inactive | HEK counter2 inactive
Cc1ccc(C)c(NC(=O)c2ccccc2O)c1	none
